ChEMBL document CHEMBL1629528 (J Med Chem, 2010)
Calls of active or inactive are those of the source. The rule behind the calls is not given here.

Key:
D(3) dopamine receptor = D(3) dopamine receptor (Homo sapiens, UniProt P35462); assay: Binding affinity to human recombinant dopamine D3 receptor by radioligand displacement assay
D(2) dopamine receptor = D(2) dopamine receptor (Homo sapiens, UniProt P14416); assay: Binding affinity to human recombinant dopamine D2 receptor by radioligand displacement assay
Sequence of D(2) dopamine receptor (P14416 whole entry): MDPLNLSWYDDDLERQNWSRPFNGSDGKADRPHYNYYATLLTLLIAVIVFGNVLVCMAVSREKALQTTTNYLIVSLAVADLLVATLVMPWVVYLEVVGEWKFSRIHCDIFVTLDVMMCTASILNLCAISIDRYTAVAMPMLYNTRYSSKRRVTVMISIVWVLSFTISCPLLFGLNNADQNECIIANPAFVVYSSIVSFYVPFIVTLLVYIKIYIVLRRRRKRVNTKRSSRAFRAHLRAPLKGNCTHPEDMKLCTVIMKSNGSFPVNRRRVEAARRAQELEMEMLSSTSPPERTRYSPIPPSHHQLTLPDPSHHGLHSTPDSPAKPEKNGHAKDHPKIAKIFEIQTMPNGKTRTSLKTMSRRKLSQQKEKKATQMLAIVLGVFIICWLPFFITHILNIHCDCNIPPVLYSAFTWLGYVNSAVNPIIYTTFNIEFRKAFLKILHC

[1] = biological target: 5-hydroxytryptamine receptor 6 (Homo sapiens, UniProt P50406); assay: Binding affinity to human recombinant 5-HT6 receptor by radioligand displacement assay
Sequence of 5-hydroxytryptamine receptor 6 (P50406 whole entry): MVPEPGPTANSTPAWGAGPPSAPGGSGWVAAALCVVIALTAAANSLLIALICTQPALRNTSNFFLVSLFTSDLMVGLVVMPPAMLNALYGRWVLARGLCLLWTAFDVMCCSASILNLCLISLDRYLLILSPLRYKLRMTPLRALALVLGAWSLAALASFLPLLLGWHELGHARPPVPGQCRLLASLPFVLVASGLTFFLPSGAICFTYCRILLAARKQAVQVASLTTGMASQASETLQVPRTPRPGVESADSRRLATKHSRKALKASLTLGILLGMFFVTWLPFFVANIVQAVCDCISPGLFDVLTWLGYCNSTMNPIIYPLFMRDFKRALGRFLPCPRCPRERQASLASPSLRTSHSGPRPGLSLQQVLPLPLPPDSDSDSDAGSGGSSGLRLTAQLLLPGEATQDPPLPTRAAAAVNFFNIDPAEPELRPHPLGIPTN

[2] = biological target: 5-hydroxytryptamine receptor 2B (Homo sapiens, UniProt P41595); assay: Binding affinity to human recombinant 5-HT2B receptor by radioligand displacement assay
Sequence of 5-hydroxytryptamine receptor 2B (P41595 whole entry): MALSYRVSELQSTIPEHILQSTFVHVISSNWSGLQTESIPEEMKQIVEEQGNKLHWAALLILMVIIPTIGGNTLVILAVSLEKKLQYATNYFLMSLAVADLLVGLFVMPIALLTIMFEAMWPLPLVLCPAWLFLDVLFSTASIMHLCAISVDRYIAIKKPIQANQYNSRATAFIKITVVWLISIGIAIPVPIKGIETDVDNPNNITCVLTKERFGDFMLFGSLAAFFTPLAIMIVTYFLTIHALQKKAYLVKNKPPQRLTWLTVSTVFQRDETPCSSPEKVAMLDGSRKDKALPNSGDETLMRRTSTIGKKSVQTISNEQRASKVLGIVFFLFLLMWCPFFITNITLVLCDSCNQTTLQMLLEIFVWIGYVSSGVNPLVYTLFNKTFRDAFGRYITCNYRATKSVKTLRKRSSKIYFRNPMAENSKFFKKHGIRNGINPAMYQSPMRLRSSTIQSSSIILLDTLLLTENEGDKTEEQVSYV

[3] = biological target: Sodium-dependent serotonin transporter (Rattus norvegicus, UniProt P31652); assay: Inhibition of [3H]5-HT uptake at SERT in rat cortical synaptosomes; type: subcellular, Brain
[4] = biological target: Voltage-gated inwardly rectifying potassium channel KCNH2 (Homo sapiens, UniProt Q12809); assay: Displacement of [3H]dofetilide from human ERG by SPA
Sequence of Voltage-gated inwardly rectifying potassium channel KCNH2 (Q12809 whole entry): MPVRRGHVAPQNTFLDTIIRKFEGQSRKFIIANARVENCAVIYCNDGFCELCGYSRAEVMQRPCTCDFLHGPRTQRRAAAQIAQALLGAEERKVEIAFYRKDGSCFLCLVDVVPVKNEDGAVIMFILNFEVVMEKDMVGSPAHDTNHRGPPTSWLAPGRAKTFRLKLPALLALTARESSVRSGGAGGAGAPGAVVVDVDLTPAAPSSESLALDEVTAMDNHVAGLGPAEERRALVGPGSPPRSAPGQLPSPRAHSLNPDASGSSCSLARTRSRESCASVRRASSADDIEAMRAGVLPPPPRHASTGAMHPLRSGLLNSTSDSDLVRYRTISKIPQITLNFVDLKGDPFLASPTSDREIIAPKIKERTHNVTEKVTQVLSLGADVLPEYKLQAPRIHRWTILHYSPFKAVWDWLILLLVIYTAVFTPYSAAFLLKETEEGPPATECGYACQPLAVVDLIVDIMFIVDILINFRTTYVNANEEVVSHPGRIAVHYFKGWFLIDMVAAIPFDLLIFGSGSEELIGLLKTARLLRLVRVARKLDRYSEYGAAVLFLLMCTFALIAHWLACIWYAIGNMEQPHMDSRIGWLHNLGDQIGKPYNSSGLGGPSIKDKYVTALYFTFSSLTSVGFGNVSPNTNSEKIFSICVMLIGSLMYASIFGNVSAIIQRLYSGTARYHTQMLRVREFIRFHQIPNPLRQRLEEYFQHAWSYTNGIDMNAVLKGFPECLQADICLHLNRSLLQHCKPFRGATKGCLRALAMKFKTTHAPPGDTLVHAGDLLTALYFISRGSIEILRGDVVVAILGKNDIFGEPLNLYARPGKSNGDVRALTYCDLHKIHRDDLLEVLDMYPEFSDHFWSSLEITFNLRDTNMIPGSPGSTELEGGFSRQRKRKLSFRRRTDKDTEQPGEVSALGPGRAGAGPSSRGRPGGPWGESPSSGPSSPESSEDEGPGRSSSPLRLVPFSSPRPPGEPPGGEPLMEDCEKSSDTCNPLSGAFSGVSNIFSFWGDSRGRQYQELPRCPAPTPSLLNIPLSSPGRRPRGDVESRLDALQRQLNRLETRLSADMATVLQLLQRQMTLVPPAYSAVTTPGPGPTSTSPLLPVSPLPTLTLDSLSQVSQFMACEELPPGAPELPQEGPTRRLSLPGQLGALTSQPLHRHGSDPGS

[5] = biological target: 5-hydroxytryptamine receptor 7 (Homo sapiens, UniProt P34969); assay: Binding affinity to human recombinant 5-HT7 receptor by radioligand displacement assay
Sequence of 5-hydroxytryptamine receptor 7 (P34969 whole entry): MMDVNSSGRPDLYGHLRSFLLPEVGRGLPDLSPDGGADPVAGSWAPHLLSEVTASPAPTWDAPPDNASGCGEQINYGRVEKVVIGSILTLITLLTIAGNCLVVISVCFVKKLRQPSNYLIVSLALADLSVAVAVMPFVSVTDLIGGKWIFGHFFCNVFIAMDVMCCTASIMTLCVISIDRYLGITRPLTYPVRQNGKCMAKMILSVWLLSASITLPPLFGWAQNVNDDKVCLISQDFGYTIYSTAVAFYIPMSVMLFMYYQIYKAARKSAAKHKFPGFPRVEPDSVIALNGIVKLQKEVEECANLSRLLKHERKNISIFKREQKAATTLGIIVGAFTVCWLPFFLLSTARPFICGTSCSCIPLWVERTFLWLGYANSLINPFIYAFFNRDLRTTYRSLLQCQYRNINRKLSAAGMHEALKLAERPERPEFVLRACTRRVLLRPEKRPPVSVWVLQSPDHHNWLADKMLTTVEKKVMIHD

[6] = biological target: 5-hydroxytryptamine receptor 2A (Homo sapiens, UniProt P28223); assay: Binding affinity to human recombinant 5-HT2A receptor by radioligand displacement assay
Sequence of 5-hydroxytryptamine receptor 2A (P28223 whole entry): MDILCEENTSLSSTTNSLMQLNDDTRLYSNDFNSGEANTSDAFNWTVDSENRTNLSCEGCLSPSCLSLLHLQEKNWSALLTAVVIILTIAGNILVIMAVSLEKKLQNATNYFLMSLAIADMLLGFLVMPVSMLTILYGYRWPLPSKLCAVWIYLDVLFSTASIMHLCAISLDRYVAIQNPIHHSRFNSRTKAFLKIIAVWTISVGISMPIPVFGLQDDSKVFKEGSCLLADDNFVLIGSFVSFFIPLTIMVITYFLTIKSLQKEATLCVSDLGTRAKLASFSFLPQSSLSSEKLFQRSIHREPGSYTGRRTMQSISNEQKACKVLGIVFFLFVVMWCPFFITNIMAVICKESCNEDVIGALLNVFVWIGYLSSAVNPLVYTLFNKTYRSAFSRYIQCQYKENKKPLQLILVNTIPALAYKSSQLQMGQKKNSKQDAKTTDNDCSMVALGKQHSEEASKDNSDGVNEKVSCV

[7] = biological target: T1, 5-hydroxytryptamine receptor 1A (Homo sapiens, UniProt P08908); assay: Displacement of [3H]WAY100635 from human recombinant 5-HT1A receptor expressed in CHO cells; type: cell-based
T1 sequence (P08908 whole entry): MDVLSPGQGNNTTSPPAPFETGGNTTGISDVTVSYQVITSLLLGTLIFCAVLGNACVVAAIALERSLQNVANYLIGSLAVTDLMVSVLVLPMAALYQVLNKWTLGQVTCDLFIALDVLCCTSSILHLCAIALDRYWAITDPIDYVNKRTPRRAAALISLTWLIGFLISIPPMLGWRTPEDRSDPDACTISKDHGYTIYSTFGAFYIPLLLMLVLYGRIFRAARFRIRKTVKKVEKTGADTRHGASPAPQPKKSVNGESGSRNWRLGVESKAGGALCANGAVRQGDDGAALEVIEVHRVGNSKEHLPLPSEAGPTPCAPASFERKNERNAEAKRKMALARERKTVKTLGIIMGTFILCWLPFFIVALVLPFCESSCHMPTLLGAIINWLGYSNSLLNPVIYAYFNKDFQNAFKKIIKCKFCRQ

[8] = biological target: T2, 5-hydroxytryptamine receptor 1D (Homo sapiens, UniProt P28221); assay: Inverse agonist activity at human recombinant 5-HT1D receptor expressed in CHO cells by [S35]GTPgammaS binding assay; type: functional, cell-based
T2 sequence (P28221 whole entry): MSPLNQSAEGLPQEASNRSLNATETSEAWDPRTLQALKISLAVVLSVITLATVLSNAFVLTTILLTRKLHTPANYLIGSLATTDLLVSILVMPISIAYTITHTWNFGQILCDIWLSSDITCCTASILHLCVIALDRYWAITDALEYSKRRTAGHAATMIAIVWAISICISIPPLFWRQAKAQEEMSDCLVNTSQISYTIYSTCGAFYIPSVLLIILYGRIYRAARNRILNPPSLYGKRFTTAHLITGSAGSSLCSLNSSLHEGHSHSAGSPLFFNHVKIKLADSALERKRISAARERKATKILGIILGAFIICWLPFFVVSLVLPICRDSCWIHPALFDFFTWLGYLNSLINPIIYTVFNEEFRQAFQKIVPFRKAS
In short: (§1)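 [35S]-GTPγS binding in membranes from 10^6 cells (HEK293 for 5-HT1A; CHO for 5-HT1B, 5-HT1D), preincubated 30 min at 30 °C with compound in 20 mM HEPES pH 7.4, 3 mM MgCl2, 100 mM NaCl, 10 μM GDP, 0.2 mM ascorbate. 100 pM [35S]-GTPγS added, 30 min more at 30 °C; nonspecific with 20 μM GTPγS; filtration and scintillation counting.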

[9] = biological target: T2, 5-hydroxytryptamine receptor 1D; assay: Displacement of [3H]5-HT from human recombinant 5-HT1D receptor expressed in CHO cells; type: cell-based
[10] = biological target: T3, 5-hydroxytryptamine receptor 1A (Homo sapiens) (UniProt P08908); assay: Inverse agonist activity at human recombinant 5-HT1A receptor expressed in HEK293 cells by [S35]GTPgammaS binding assay; type: functional, cell-based; in short: as §1
T3 sequence (whole entry): T1 sequence (P08908 whole entry)

[11] = biological target: T4, 5-hydroxytryptamine receptor 1B (Homo sapiens, UniProt P28222); assay: Displacement of [3H]5-HT from human recombinant 5-HT1B receptor expressed in CHO cells; type: cell-based
T4 sequence (P28222 whole entry): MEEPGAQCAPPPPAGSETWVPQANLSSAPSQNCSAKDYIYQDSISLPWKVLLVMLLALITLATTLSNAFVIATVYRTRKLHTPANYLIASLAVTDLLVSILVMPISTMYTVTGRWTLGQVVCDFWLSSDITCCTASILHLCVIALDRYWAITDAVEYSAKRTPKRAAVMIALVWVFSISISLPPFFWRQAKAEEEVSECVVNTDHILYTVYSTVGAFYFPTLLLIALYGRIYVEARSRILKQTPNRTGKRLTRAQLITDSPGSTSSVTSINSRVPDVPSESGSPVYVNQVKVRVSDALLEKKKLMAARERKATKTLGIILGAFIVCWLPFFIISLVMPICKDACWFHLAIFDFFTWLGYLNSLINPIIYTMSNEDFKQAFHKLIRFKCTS

[12] = biological target: T4, 5-hydroxytryptamine receptor 1B; assay: Inverse agonist activity at human recombinant 5-HT1B receptor expressed in CHO cells by [S35]GTPgammaS binding assay; type: functional, cell-based; in short: as §1
[13] = biological target: T5, 5-hydroxytryptamine receptor 2C (Homo sapiens, UniProt P28335); assay: Binding affinity to human recombinant 5-HT2C receptor by radioligand displacement assay
T5 sequence (P28335 whole entry): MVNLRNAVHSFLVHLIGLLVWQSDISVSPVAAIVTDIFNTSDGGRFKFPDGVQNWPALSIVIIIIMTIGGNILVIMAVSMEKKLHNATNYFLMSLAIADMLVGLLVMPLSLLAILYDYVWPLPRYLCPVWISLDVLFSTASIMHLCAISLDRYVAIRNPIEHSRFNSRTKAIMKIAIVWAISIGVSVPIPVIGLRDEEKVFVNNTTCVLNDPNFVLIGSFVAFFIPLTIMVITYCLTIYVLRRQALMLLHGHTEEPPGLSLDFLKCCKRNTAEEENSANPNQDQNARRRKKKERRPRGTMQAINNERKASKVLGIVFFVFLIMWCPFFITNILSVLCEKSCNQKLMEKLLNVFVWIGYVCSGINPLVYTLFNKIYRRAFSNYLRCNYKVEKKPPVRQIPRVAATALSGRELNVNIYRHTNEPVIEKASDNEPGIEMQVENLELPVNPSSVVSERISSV

[14] = Solubility of the compound in water; type: physicochemical
In short: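 Measured on the dihydrochloride salt form, dissolved in water.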

[15] = AUC (0 to infinity) in Sprague-Dawley rat at 1 mg/kg, po after 24 hrs; type: ADME, organism-based; set-up: time infinity, dose 1 mg/kg, route oral; settings: plasma
In short: (§2)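 Male Sprague-Dawley rats dosed po at 1 mg/kg (10 mL/kg, 1% DMSO in aqueous 0.5% methocel), n=3, as a cassette with other compounds; blood sampled at intervals up to 24 h and analysed by protein precipitation then LC-MS/MS.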

[16] = Ratio of drug level in brain to blood in Sprague-Dawley rat after 1 hr; type: ADME, tissue-based; settings: read-out: BBR
In short: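 Male Sprague-Dawley rats dosed iv at 0.5 mg/kg (2.5% DMSO in glucosate), n=3, as a cassette. At 1 h, CO2 anaesthesia, blood taken by heart puncture and brain removed. Both matrices analysed by protein precipitation and LC-MS/MS.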

[17] = Cmax in Sprague-Dawley rat at 1 mg/kg, po after 24 hrs; type: ADME, organism-based; set-up: dose 1 mg/kg, route oral; settings: in vivo; in short: as §2
[18] = Half life in Sprague-Dawley rat at 0.5 mg/kg, iv after 24 hrs; type: ADME, organism-based; set-up: dose 0.5 mg/kg, route intravenous; settings: in vivo
In short: (§3)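 Male Sprague-Dawley rats given 0.5 mg/kg iv (2 mL/kg, 2.5% DMSO in glucosate solution), n=3, cassette dosing; blood collected at intervals up to 24 h, protein precipitation and LC-MS/MS quantification.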

[19] = Solubility of the compound in fed state simulated intestinal fluid at pH 5.5 at 25 degC; type: physicochemical
In short: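 Solubility determined at 25 °C in fed state simulated intestinal fluid at pH 5.5.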

[20] = Oral bioavailability in Sprague-Dawley rat at 1 mg/kg, po after 24 hrs; type: ADME, organism-based; settings: in vivo; in short: as §2
Rattus norvegicus = assay: Inhibition of 8-OH-DPAT-induced hyperlocomotory activity in Sprague-Dawley rat administered orally 60 mins before 8-OH-DPATchallenge; type: functional; settings: for ED50: po
In short: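 Male Sprague-Dawley rats (250–350 g) dosed orally (5 mL/kg) at 0.03, 0.1 or 0.3 mg/kg or vehicle, 60 min before sc 8-OH-DPAT 0.2 mg/kg (2 mL/kg). Total distance travelled recorded by infrared sensors over 30 min immediately after; 8–9 rats per group.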

[21] = Clearance in Sprague-Dawley rat at 0.5 mg/kg, iv after 24 hrs; type: ADME, organism-based; set-up: dose 0.5 mg/kg, route intravenous; settings: in vivo; in short: as §3
[22] = Solubility of the compound in simulated gastric fluid at pH 1.2 at 25 degC; type: physicochemical
[23] = biological target: T2, 5-hydroxytryptamine receptor 1D; assay: Intrinsic activity at human recombinant 5-HT1D receptor expressed in CHO cells by [S35]GTPgammaS binding assay relative to 5-HT; type: functional, cell-based; in short: as §1
[24] = biological target: T4, 5-hydroxytryptamine receptor 1B; assay: Intrinsic activity at human recombinant 5-HT1B receptor expressed in CHO cells by [S35]GTPgammaS binding assay relative to 5-HT; type: functional, cell-based; in short: as §1
[25] = biological target: T3, 5-hydroxytryptamine receptor 1A (Homo sapiens); assay: Intrinsic activity at human recombinant 5-HT1A receptor expressed in HEK293 cells by [S35]GTPgammaS binding assay relative to 5-HT; type: functional, cell-based; in short: as §1

Sequence of D(3) dopamine receptor (P35462 whole entry): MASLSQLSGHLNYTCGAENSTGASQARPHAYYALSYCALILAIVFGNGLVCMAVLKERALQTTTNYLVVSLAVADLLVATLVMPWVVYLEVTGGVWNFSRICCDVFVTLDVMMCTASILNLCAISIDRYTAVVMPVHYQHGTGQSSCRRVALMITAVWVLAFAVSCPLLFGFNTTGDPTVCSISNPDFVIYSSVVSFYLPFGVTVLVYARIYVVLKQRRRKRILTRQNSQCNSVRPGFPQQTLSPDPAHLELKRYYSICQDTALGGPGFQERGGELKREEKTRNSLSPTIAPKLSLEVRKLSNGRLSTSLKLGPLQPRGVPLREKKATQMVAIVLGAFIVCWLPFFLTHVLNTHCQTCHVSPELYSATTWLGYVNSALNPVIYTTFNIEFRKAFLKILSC

Ki (D(3) dopamine receptor) [nM] | Ki (D(2) dopamine receptor) [nM] | Ki [1] [nM] | Ki [2] [nM] | Ki [3] [nM] | Ki [5] [nM] | Ki [6] [nM] | Ki [7] [nM] | Activity [8] | Ki [9] [nM] | Ki [11] [nM] | Activity [12] | Ki [13] [nM] | solubility [14] [µg/mL] | AUC(0-inf) [15] [ng·h/mL] | Kp at 1 h [16] | Cmax [17] [ng/mL] | half-life [18] [h] | Intrinsic activity [25] | SMILES | Ki [4] [nM] | other results
100 | 398 | > 1000 | 126 | 2000 | 79.4 | 79.4 | 1 | Active | 0.316 | 2.51 | Active | 794 |  |  |  |  |  |  | Cc1ccc2c(N3CCN(CCc4cccc(NC(=O)c5ccccc5)c4)CC3)cccc2n1 | 50.1 | Activity [10]: Active
31.6 | 79.4 | 316 | > 6310 | 2000 | 79.4 | > 6310 | 3.98 |  | 0.316 | 3.16 |  | > 10000 |  |  |  |  |  | 0 | Cc1ccc2c(N3CCN(CCc4cccc(NC(=O)Nc5ccccc5)c4)CC3)cccc2n1 | 316 | Intrinsic activity [23]: 0; Intrinsic activity [24]: 0
 |  |  |  |  |  |  |  |  |  |  |  |  |  |  |  |  |  | 0 | Cc1ccc2c(N3CCN(CCc4cccc(N5CCNC5=O)c4)CC3)cccc2n1 |  | Intrinsic activity [23]: 0; Intrinsic activity [24]: 0; inhibition (Rattus norvegicus): Dose-dependent effect

The remaining lines, values behind:

SMILES | Ki (D(3) dopamine receptor) [nM] | Ki (D(2) dopamine receptor) [nM] | Ki [1] [nM] | Ki [2] [nM] | Ki [3] [nM] | Ki [5] [nM] | Ki [6] [nM] | Ki [7] [nM] | Activity [8] | Ki [9] [nM] | Ki [11] [nM] | Activity [12] | Ki [13] [nM] | solubility [14] [µg/mL] | AUC(0-inf) [15] [ng·h/mL] | Kp at 1 h [16] | Cmax [17] [ng/mL] | half-life [18] [h] | Intrinsic activity [25] | Ki [4] [nM] | other results
Cc1ccc2c(N3CCN(CCc4cccc(NS(C)(=O)=O)c4)CC3)cccc2n1.Cl.Cl |  |  |  |  |  |  |  |  |  |  |  |  |  | > 10000 | 1450 | 0.5 | 243 | 3.9 |  |  | solubility [19]: 600 µg/mL; bioavailability [20]: 56%; ED50 (Rattus norvegicus): 1 mg/kg; clearance [21]: 7 mL/min/kg; solubility [22]: > 10000 µg/mL
CC(=O)Nc1cccc(CCN2CCN(c3cccc4nc(C)ccc34)CC2)c1.Cl.Cl |  |  |  |  |  |  |  |  |  |  |  |  |  | > 10000 | 893 | 0.7 | 98 | 4.6 |  |  | solubility [19]: 5000 µg/mL; bioavailability [20]: 51%; ED50 (Rattus norvegicus): 0.09 mg/kg; clearance [21]: 10 mL/min/kg; solubility [22]: > 10000 µg/mL
CCNC(=O)Nc1cccc(CCN2CCN(c3cccc4nc(C)ccc34)CC2)c1 | 126 | 316 | > 6310 | 398 | 501 | 39.8 | 316 | 2 | Active | 0.158 | 1.26 | Active | 794 |  |  |  |  |  | 0 | 631 | 
